mABHD4 FP = inhibitors of mouse ABHD4; purified mABHD4, FP-Rh probe fluorescence polarization; Q8VD66; 370,000 tested, 0.54% active; inhibition, % at 8.92 µM;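 active = inhibition exceeding the mean over every tested compound plus 3 SD, cut at about 30% in these data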
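Assay system: mABHD4 protein; medium: HEPES pH 7.0, NaCl, Pluronic buffer; dosing: 8.92 µM, single dose; schedule: 45 min + 60 min at 25 °C; signal: FP readout, ex 525 nm / em 598 nm; read-out: normalized percent inhibition of probe labeling; repeats: single replicate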
HTRA1 inh = HTRA1 (human) protease inhibition | 340,000 tested, 0.5% active | AID 504803 | inhibition, % at 5.96 µM | recombinant HTRA1, FP-rhodamine activity-based probe, fluorescence polarization; in the data active = inhibition above about 36%
TCR CD3 inh = blocks the human TCR-CD3 interaction. TAMRA-labeled TCR probe fluorescence, biochemical. inhibition, % at 9.4 µM. 360,000 tested, 0.37% active. AID 651800; in the data active = inhibition above about 19%;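 also: recombinant mutant TCR 2C K166C tagged with TAMRA read by polarization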
rCAG binder = binds r(CAG) RNA repeats | AID 651821 | inhibition, % at 3 µM | 370,000 tested, 1.3% active | r(CAG) RNA repeat, TO-PRO-1 dye displacement fluorescence;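 active = inhibition above the plate cutoff, the mean of all test compounds on that plate plus 3 SD, cut at about 35% in these data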;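 also: higher means more dye released from RNA so lower well fluorescence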
SIAE primary = blocks human sialic acid acetylesterase | Q9HAT2 | SIAE FP-Rh probe binding, fluorescence polarization | inhibition, % at 9.66 µM | 370,000 tested, 0.69% active | AID 1053197;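 active = inhibition above a cutoff: mean of compounds within the control limits plus 3 SD of those, cut at about 17% in these data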
Target sequence (Q9HAT2 whole entry, looked up): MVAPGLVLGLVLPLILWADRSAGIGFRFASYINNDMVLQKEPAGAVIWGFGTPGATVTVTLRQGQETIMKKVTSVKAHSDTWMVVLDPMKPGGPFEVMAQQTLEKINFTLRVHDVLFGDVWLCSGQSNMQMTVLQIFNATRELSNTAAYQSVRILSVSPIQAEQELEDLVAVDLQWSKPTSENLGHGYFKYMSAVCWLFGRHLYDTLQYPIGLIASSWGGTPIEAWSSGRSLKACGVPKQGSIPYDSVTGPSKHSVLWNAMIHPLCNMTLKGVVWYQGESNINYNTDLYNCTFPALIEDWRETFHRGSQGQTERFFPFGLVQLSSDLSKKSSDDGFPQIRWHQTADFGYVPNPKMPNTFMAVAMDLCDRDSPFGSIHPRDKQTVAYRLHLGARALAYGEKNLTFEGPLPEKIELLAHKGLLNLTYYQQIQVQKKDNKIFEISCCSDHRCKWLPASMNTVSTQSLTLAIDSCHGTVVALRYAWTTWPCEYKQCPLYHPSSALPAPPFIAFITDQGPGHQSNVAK
rCAG bind conf = r(CAG) RNA repeat binding, confirmation; TO-PRO-1 dye displacement fluorescence; 4,300 tested, 70% active; shares compounds with rCAG binder; inhibition, % at 3 µM;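 active = inhibition above a per-plate cutoff, the mean inhibition of sample wells plus 3 SD, cut at about 35% in these data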;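 also: loss of TO-PRO-1 fluorescence as compound displaces dye from 1x1 AA loop RNA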
DNA CAG counter = DNA CAG dye complex inhibition counter-screen; shares compounds with rCAG binder; d(CAG) DNA oligo TO-PRO-1 dye displacement, fluorescence; inhibition, % at 3 µM; 4,300 tested, 94% active; AID 652068;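 active = inhibition above its plate's cutoff, the mean test-well inhibition plus 3 SD, cut at about 4.8% in these data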;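 also: hits displace the dye from DNA and so lower well fluorescence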
dCAG dye DR = counter-screen for rCAG binders: inhibitors of DNA CAG TO-PRO-1 complex. DNA CAG/GTC duplex TO-PRO-1 dye displacement fluorescence. IC50, µM. AID 686960. shares compounds with rCAG binder. 250 tested, 20% active; in the data active = IC50 below about 10 µM
Large screens that a line does not name were inactive (follow-up assays come after a bar, where shown). Hits are enriched below; roughly 2.5% of the tested compounds scored in any of these assays.

COc1ccc(-n2nc(C(=O)NCC(=O)NCCC3=CCCCC3)c3ccccc3c2=O)cc1OC	rCAG binder 36 | rCAG bind conf inactive | DNA CAG counter 7.3
Cc1noc(NS(=O)(=O)c2ccc(NC(=O)CSc3nnc4c(n3)[nH]c3ccccc34)cc2)c1C	rCAG binder 65 | rCAG bind conf 67 | DNA CAG counter 32
COc1ccc(-c2csc(/C(C#N)=C(\O)CSc3nccn3C)n2)cc1OC	rCAG binder 38 | rCAG bind conf 59 | DNA CAG counter 22
O=C(Nc1cc(S(=O)(=O)N2CCCCC2)ccc1O)c1ccccc1NS(=O)(=O)c1ccc(F)cc1	rCAG binder 85 | rCAG bind conf 87 | DNA CAG counter 57
CC1(C(=O)NS(=O)(=O)c2ccccc2)CCN1C(=O)c1ccccc1CCc1ccccc1 (centres undefined)	rCAG binder 40 (no result: HTRA1 inh) | rCAG bind conf inactive | DNA CAG counter 6.5
CCS(=O)(=O)Nc1ccc2c(c1)C(=O)N(C)[C@@H]1CC[C@H](CC(=O)OC)O[C@H]1CO2	none (no result: HTRA1 inh, TCR CD3 inh)
COC(=O)C1=C(C)N(C)C(C)=C(C(=O)OC)C1c1ccccc1C	none
Oc1c(C=NCc2ccccc2)sc2ccccc12	none
O=C(Nc1ccccc1)/C(=C\c1ccccc1)NC(=O)c1ccco1	none (no result: HTRA1 inh)
Cc1noc(NS(=O)(=O)c2ccc(NC(=O)/C=C/c3ccc(Br)cc3)cc2)c1C	rCAG binder 82 | rCAG bind conf 67 | DNA CAG counter 33
O=C(c1ccc2c(c1)C(=O)N(CCCO)C2=O)c1ccc2c(c1)C(=O)N(CCCO)C2=O	none
O=S(c1cc(Cl)cc(Cl)c1O)c1cc(Cl)cc(Cl)c1O	rCAG binder 40 (no result: HTRA1 inh) | rCAG bind conf 44 | DNA CAG counter 11 | dCAG dye DR 9.4
CC1(C(=O)NS(=O)(=O)c2ccc(Cl)s2)CCN1C(=O)c1ccccc1CCc1ccccc1 (centres undefined)	rCAG binder 71 (no result: HTRA1 inh) | rCAG bind conf 72 | DNA CAG counter 31 | dCAG dye DR 3
CCSc1nnc(NC(=O)c2nc(S(=O)(=O)Cc3ccc(F)cc3)ncc2Cl)s1	rCAG binder 36 | rCAG bind conf inactive | DNA CAG counter 5.8
COc1ccc(N(CC(=O)Nc2cccnc2)S(=O)(=O)c2ccccc2)cc1Cl	none
COc1ccc(C(=O)COC(=O)/C=C/c2ccccc2)cc1	none
N#Cc1c(-c2c(Cl)cccc2Cl)noc1/C=C/Nc1ccc(C(=O)O)cc1	rCAG binder 43.7 | rCAG bind conf 43.5 | DNA CAG counter 10.3
CCS(=O)(=O)C1=NN2C(=N)/C(=C\c3ccc(OCCOc4cccc(OC)c4)c(OC)c3)C(=O)N=C2S1	rCAG binder 49 | rCAG bind conf 91 | DNA CAG counter 76
Cc1ccc2nc(N/C(=N/S(=O)(=O)c3ccc(F)cc3F)c3ccccc3)sc2c1	rCAG binder 46 | rCAG bind conf 48 | DNA CAG counter 14
COC(=O)c1sc(S(=O)(=O)Nc2ccc(Br)cc2)c(C(=O)OC)c1C	rCAG binder 57 | rCAG bind conf 42 | DNA CAG counter 14
COc1ccc(/C=C/C(=O)NC(=S)Nc2ccc(S(=O)(=O)Nc3ccc(OC)nn3)cc2)cc1	rCAG binder 70 | rCAG bind conf 66 | DNA CAG counter 33
CC1(Cc2ccc(C(F)(F)F)o2)C(=O)Nc2ccc(-c3cccc(C(F)(F)F)c3)cc21 (centres undefined)	none (no result: HTRA1 inh)
COc1ccc(C(=O)NNC(=S)NC(=O)c2ccc(OC)cc2)cc1	none
CCN(CC)C(=O)CSc1nc2c(sc(=S)n2-c2ccccc2)c(=O)n1-c1ccccc1OC	none
Cc1ccc(C(=O)Nc2ccccc2C(=O)O)cc1S(=O)(=O)NCc1ccccc1	rCAG binder 63.5 | rCAG bind conf 50.0 | DNA CAG counter 17.3
O=C(O)CC/C(=C\c1ccc(N2CCOCC2)c([N+](=O)[O-])c1)c1nc2ccccc2s1	rCAG binder 48 | rCAG bind conf 66 | DNA CAG counter 25
COc1cc(NS(=O)(=O)c2ccc(NC(=S)NC(=O)/C=C/c3ccco3)cc2)ncn1	rCAG binder 57 | rCAG bind conf 48 | DNA CAG counter 16
CCCNC(=O)c1ccc(N2CCC3(CC2)CC(c2ccccc2)=NO3)c(NC(=O)Cc2ccc(F)cc2)c1	none
COc1ccccc1C1C2=C(N=c3s/c(=C/c4cccc(OCC(=O)O)c4)c(=O)n31)c1ccccc1CC2 (centres undefined)	rCAG binder 59 | rCAG bind conf 78 | DNA CAG counter 43
O=C(CCN1C(=O)C2C3C=CC(C3)C2C1=O)Nc1c(F)cc(F)cc1Br (centres undefined)	none
CCOc1cc(/C=C2\SC(=S)N(NS(=O)(=O)c3ccccc3)C2=O)ccc1O	rCAG binder 47 | rCAG bind conf inactive | DNA CAG counter 8.6
Cc1ccc(C(=O)Nc2ccccc2C(=O)O)cc1S(=O)(=O)Nc1ccc(Br)cc1	rCAG binder 83.3 | rCAG bind conf 85.8 | DNA CAG counter 55.8
CC(=O)c1ccccc1NC(=O)COC(=O)CN1C(=O)C2CCCCC2C1=O (centres undefined)	none
O=C(Nc1c(C(=O)Nc2ccccc2)cnn1-c1ccccc1)c1ccco1	none
CCc1ccc(N=C2NC(=O)/C(=C/c3ccc(OCC(=O)O)c(OC)c3)S2)cc1	rCAG binder 42 | rCAG bind conf 39 | DNA CAG counter 12
NNC(=O)c1cccc(S(=O)(=O)Nc2cc(Cl)ccc2Cl)c1	rCAG binder 64 | rCAG bind conf inactive | DNA CAG counter inactive
CCOC(=O)C1=C(C)N=c2s/c(=C/c3cccc(OCC(=O)O)c3)c(=O)n2C1c1ccc(F)cc1 (centres undefined)	rCAG binder 71 (no result: HTRA1 inh) | rCAG bind conf 76 | DNA CAG counter 38
Oc1ccc(/C=C/c2ccc3cccc(O)c3n2)cc1Br	rCAG binder 50 | rCAG bind conf inactive | DNA CAG counter 14
O=C(O)CCc1ccc(-c2ccccc2)n1NC(=O)c1sc2ccccc2c1Cl	rCAG binder 57 | rCAG bind conf inactive | DNA CAG counter 11
CN(C)c1cc[n+](CC(=O)Nc2ccc(Cl)c([N+](=O)[O-])c2)cc1	none
Cc1cccc(-n2nnc(C(=O)NCc3ccccc3)c2N)c1	none
COc1ccccc1-n1c(SCC(=O)O)nc2c(sc(=S)n2-c2ccc(C)c(C)c2)c1=O	rCAG binder 48 | rCAG bind conf 72 | DNA CAG counter 33 | dCAG dye DR inactive
N#Cc1c(Cl)c(Cl)c2nnc(-c3ccc(Br)cc3)n2c1Cl	rCAG binder 44 (no result: HTRA1 inh) | rCAG bind conf 40 | DNA CAG counter 11
COc1ccc2c(c1)CCN=C2Cc1ccc(OC)c(OC)c1	none
Cc1cccc(NS(=O)(=O)c2nnc(NC(=O)c3ccc(Cl)cc3)s2)c1	rCAG binder 36.6 | rCAG bind conf inactive | DNA CAG counter 11.9
COc1cc(NC(=O)CSc2nc3[nH]c(=O)cc(O)c3s2)cc(OC)c1OC	none

Compound activity from PubChem.
